Active and inactive are the calls of the source. The calls are words filed in the database; no cut-off is given here.
Assays:
[1] = Antiinflammatory activity in human HBE cells assessed as inhibition of LPS-induced IL-8 production at 5 uM pretreated with compound for 30 mins followed by LPS stimulation and measured after 24 hrs by ELISA relative to control; assay type: functional; settings: 24.5 h, time 1470 min
Method in brief: (§1)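 HBE cells were grown in RPMI-1640 with 10% FBS at 37 °C and 5% CO2. Cells were pretreated for 30 min with compound or indomethacin at 5 μM, then stimulated with LPS (100 μg/mL) for 24 h. IL-6 or IL-8 in the medium was measured by ELISA and normalized to total cell protein determined by BCA assay.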

[2] = Cytotoxicity against human HBE cells assessed as reduction in cell survival at 10 uM by MTT assay; assay type: cell-based
Method in brief: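 HBE cells were seeded at 1 × 10^4 per well in RPMI-1640 with 10% FBS and exposed to compound at 10 μM. Viability was then read by MTT: MTT solution (5 mg/mL) for 4 h at 37 °C in the dark, formazan dissolved in DMSO, and absorbance read at 490 nm.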

[3] = molecular target: T1, Epidermal growth factor receptor (Homo sapiens, UniProt P00533); experiment: Inhibition of EGFR phosphorylation in human HBE cells incubated for 24 hrs by western blot analysis; assay type: cell-based
T1 sequence (P00533 whole entry): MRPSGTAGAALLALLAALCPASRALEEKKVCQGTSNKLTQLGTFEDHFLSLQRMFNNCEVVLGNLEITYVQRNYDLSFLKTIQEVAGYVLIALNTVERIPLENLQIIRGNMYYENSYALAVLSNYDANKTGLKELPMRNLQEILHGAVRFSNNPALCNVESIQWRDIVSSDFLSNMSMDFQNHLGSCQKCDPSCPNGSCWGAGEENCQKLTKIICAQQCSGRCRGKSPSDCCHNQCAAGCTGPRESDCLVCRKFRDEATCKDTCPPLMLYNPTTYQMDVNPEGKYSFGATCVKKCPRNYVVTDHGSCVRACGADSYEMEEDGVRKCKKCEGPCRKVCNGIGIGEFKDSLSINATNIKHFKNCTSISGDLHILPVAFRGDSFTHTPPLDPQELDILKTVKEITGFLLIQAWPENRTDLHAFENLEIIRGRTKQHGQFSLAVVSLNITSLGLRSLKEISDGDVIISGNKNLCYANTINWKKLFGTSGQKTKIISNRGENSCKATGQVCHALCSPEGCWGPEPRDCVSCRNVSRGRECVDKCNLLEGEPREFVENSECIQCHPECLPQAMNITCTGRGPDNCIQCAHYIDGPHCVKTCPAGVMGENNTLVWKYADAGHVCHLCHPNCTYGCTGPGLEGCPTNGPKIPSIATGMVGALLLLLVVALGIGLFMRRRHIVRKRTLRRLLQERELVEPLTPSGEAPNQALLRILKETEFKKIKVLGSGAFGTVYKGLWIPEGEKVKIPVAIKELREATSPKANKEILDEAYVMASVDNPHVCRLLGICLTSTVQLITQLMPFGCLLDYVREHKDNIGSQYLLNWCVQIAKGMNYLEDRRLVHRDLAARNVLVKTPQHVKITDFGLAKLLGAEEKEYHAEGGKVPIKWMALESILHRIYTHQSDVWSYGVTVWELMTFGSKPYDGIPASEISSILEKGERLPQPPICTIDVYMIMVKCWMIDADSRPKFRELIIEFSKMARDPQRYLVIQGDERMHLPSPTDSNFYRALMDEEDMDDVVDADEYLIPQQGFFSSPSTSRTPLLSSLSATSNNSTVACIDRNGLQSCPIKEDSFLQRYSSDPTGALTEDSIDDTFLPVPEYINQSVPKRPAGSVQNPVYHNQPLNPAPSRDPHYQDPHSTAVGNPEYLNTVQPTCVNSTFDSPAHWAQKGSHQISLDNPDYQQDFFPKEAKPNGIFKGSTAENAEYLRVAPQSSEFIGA
Method in brief: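 HBE cells were treated with drug for 24 h, washed with cold PBS and lysed on ice for 30 min in buffer with protease and phosphatase inhibitors, then centrifuged at 12000 r/min, 4 °C, for 30 min. Protein was quantified by BCA and separated by SDS-PAGE. Blots were probed overnight at 4 °C with p-EGFR/EGFR antibodies, then secondary antibody (1:2000, 2 h), and detected by chemiluminescence.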

[4] = Antiinflammatory activity in human HBE cells assessed as inhibition of LPS-induced IL-6 production at 5 uM pretreated with compound for 30 mins followed by LPS stimulation and measured after 24 hrs by ELISA relative to control; assay type: functional; settings: 24.5 h, time 1470 min; method in brief: as §1
[5] = system: HBE; experiment: Antiinflammatory activity in human HBE cells assessed as inhibition of LPS-induced IL-6 production at 5 uM pretreated with compound for 30 mins followed by LPS stimulation and measured after 24 hrs by ELISA; assay type: functional, cell-based; settings: time 1470.0 min; method in brief: as §1
[6] = system: HBE; experiment: Antiinflammatory activity in human HBE cells assessed as inhibition of LPS-induced IL-8 production at 5 uM pretreated with compound for 30 mins followed by LPS stimulation and measured after 24 hrs by ELISA; assay type: functional, cell-based; settings: time 1470.0 min; method in brief: as §1
[7] = Cytotoxicity against human HBE cells assessed as cell survival rate at 10 uM by MTT assay relative to control; assay type: cell-based; settings: read-out: Survival
Method in brief: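 HBE cells in RPMI-1640 with 10% FBS at 37 °C, 5% CO2, seeded at 1 × 10^4 cells per well. Compounds tested at 10 μM. After treatment, MTT (5 mg/mL) for 4 h at 37 °C in the dark, formazan dissolved in DMSO, absorbance read at 490 nm. Data as mean ± SEM.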

[8] = system: Mus musculus; experiment: Antiinflammatory activity against LPS-induced acute lung injury C57BL/6 mouse model assessed as reduction in IL-6 mRNA expression in lungs at 20 mg/kg, ip administered for 3 days and on day 4 treated 1 hr before LPS stimulation and measured after 18 hrs by SYBR green dye based RT-qPCR analysis; assay type: functional, organism-based; settings: time 4.0 day
Method in brief: (§2)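 Same LPS lung-injury protocol: n = 6 male C57BL/6 mice per group, 3 days of i.p. saline or compound, then intratracheal LPS (5 mg/kg) 1 h after the day-4 dose, and sacrifice at 18 h. Lung RNA was extracted with TRIZOL for real-time quantitative PCR, with mouse GAPDH primers alongside the target primers. Data are mean ± SEM; Student's t-test.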

[9] = system: Mus musculus; experiment: Antiinflammatory activity against LPS-induced acute lung injury C57BL/6 mouse model assessed as reduction in edema of lung tissue at 20 mg/kg, ip administered for 3 days and on day 4 treated 1 hr before LPS stimulation and measured after 18 hrs by H and E staining based microscopic analysis; assay type: functional, organism-based; settings: time 4.0 day
Method in brief: (§3)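 Male C57BL/6 mice (20–25 g, SPF) in groups of n = 6 were given 0.9% saline or compound i.p. for 3 days. On day 4, LPS (5 mg/kg) was instilled intratracheally 1 h after dosing, and mice were killed 18 h later. Lungs were fixed in 4% paraformaldehyde, paraffin-embedded, cut at 5 μm, H&E-stained and photographed for pathology.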

[10] = system: Mus musculus; experiment: In vivo inhibition of MAPK phosphorylation in LPS-induced acute lung injury C57BL/6 mouse model assessed as inhibition of ERK phosphorylation in lungs at 20 mg/kg, ip administered for 3 days and on day 4 treated 1 hr before LPS stimulation and measured after 18 hrs by western blot analysis; assay type: functional, organism-based; settings: time 4.0 day
[11] = system: Mus musculus; experiment: Antiinflammatory activity against LPS-induced acute lung injury C57BL/6 mouse model assessed as reduction in iNOS mRNA expression in lungs at 10 to 20 mg/kg, ip administered for 3 days and on day 4 treated 1 hr before LPS stimulation and measured after 18 hrs by SYBR green dye based RT-qPCR analysis; assay type: functional, organism-based; settings: dose 10-20 mg/kg, time 4.0 day; method in brief: as §2
[12] = system: Mus musculus; experiment: Antiinflammatory activity against LPS-induced acute lung injury C57BL/6 mouse model assessed as reduction in total cell count in BALF at 10 to 20 mg/kg, ip administered for 3 days and on day 4 treated 1 hr before LPS stimulation and measured after 18 hrs; assay type: functional, organism-based; settings: dose 10-20 mg/kg, time 4.0 day
Method in brief: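 BALF was collected 18 h after intratracheal LPS (5 mg/kg) in male C57BL/6 mice (n = 6/group) given i.p. saline or compound for 3 days, with LPS 1 h after the day-4 dose. Lavage was done with 3 × 1 mL cold PBS and centrifuged at 800 g, 4 °C, for 10 min. The pellet was washed and resuspended in 10 mL PBS, and total cells were counted.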

[13] = system: Mus musculus; experiment: Antiinflammatory activity against LPS-induced acute lung injury C57BL/6 mouse model assessed as reduction in protein content in BALF at 10 to 20 mg/kg, ip administered for 3 days and on day 4 treated 1 hr before LPS stimulation and measured after 18 hrs by BCA assay; assay type: functional, organism-based; settings: dose 10-20 mg/kg, time 4.0 day
Method in brief: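 In male C57BL/6 mice (n = 6/group; i.p. dosing for 3 days; intratracheal LPS 5 mg/kg 1 h after the day-4 dose; killed at 18 h), lungs were lavaged three times with 1 mL cold PBS. BALF was spun at 800 g, 4 °C, for 10 min, and supernatant protein was measured by BCA assay.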

[14] = system: Mus musculus; experiment: Antiinflammatory activity against LPS-induced acute lung injury C57BL/6 mouse model assessed as reduction in TNF-alpha mRNA expression in lungs at 20 mg/kg, ip administered for 3 days and on day 4 treated 1 hr before LPS stimulation and measured after 18 hrs by SYBR green dye based RT-qPCR analysis; assay type: functional, organism-based; settings: time 4.0 day; method in brief: as §2
[15] = system: Mus musculus; experiment: Antiinflammatory activity against LPS-induced acute lung injury C57BL/6 mouse model assessed as improved alveolar structure in lungs at 20 mg/kg, ip administered for 3 days and on day 4 treated 1 hr before LPS stimulation and measured after 18 hrs by H and E staining based microscopic analysis; assay type: functional, organism-based; settings: time 4.0 day; method in brief: as §3
[16] = system: Mus musculus; experiment: Antiinflammatory activity against LPS-induced acute lung injury C57BL/6 mouse model assessed as reduction in IL-1beta mRNA expression in lungs at 20 mg/kg, ip administered for 3 days and on day 4 treated 1 hr before LPS stimulation and measured after 18 hrs by SYBR green dye based RT-qPCR analysis; assay type: functional, organism-based; settings: time 4.0 day; method in brief: as §2
[17] = system: Mus musculus; experiment: In vivo inhibition of MAPK phosphorylation in LPS-induced acute lung injury C57BL/6 mouse model assessed as inhibition of p38 phosphorylation in lungs at 20 mg/kg, ip administered for 3 days and on day 4 treated 1 hr before LPS stimulation and measured after 18 hrs by western blot analysis; assay type: functional, organism-based; settings: time 4.0 day
[18] = system: Mus musculus; experiment: Antiinflammatory activity against LPS-induced acute lung injury C57BL/6 mouse model assessed as reduction in lung edema by measuring reduction in lung wet/dry ratio at 10 to 20 mg/kg, ip administered for 3 days and on day 4 treated 1 hr before LPS stimulation and measured after 18 hrs; assay type: functional, organism-based; settings: dose 10-20 mg/kg, time 4.0 day
Method in brief: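 Mice (male C57BL/6, n = 6/group) received i.p. saline or compound for 3 days, then intratracheal LPS 5 mg/kg 1 h after the day-4 dose, and were killed 18 h later. Lungs were weighed wet, dried at 60 °C for 48 h to constant weight, and the wet/dry ratio was calculated. Data are mean ± SEM; t-test.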

[19] = system: Mus musculus; experiment: Antiinflammatory activity against LPS-induced acute lung injury C57BL/6 mouse model assessed as reduction in inflammatory cell infiltration in lungs at 20 mg/kg, ip administered for 3 days and on day 4 treated 1 hr before LPS stimulation and measured after 18 hrs by H and E staining based microscopic analysis; assay type: functional, organism-based; settings: time 4.0 day; method in brief: as §3
[20] = system: Peritoneal macrophage; experiment: Inhibition of LPS-induced NO production in mouse peritoneal macrophages measured after 24 hrs by Griess assay; assay type: functional, cell-based
[21] = molecular target: T1, Epidermal growth factor receptor; experiment: Inhibition of human EGFR using poly(Glu:Tyr)(4:1) as substrate in presence of [gamma33P]ATP by radiometric HotSpot assay

SMILES	inhibition at 5 µM [1] [%]	Activity [2]	Activity [5]	Activity [6]	also measured
COc1cc(N2CCCC2)c(N)cc1Nc1nccc(-c2cn(C)c3ccccc23)n1.Cl	65	Non-Toxic	–	–	inhibition [3]: Active; inhibition at 5 µM [4]: 62%
COc1cc(F)c(N)cc1Nc1nccc(-c2cn(C)c3ccccc23)n1	49	Non-Toxic	–	–	inhibition [3]: Active; inhibition at 5 µM [4]: 63%
COc1cc(N(C)CCN(C)C)c(NC(=O)CCCN=[N+]=[N-])cc1Nc1nccc(-c2cn(C)c3ccccc23)n1	88	Non-Toxic	Active	–	–
COc1cc(N(C)CCN(C)C)c(NC(=O)CN=[N+]=[N-])cc1Nc1nccc(-c2cn(C)c3ccccc23)n1	–	Non-Toxic	Active	Active	–
COc1ccc2c(c1)c(CC(=O)O)c(C)n2C(=O)c1ccc(Cl)cc1 [INDOMETHACIN]	–	Non-Toxic	Active	Active	–
COc1cc(N2CCN(C)CC2)c(N)cc1Nc1nccc(-c2cn(C)c3ccccc23)n1	65	–	–	–	viability at 10 µM [7]: < 70%; inhibition at 5 µM [4]: 62%
COc1cc(N2CCCCCC2)c(N)cc1Nc1nccc(-c2cn(C)c3ccccc23)n1.Cl	–	Non-Toxic	Active	Active	–
CCN(CC)c1cc(OC)c(Nc2nccc(-c3cn(C)c4ccccc34)n2)cc1N.Cl	–	Non-Toxic	Active	Active	–
COc1cc(N2CCCCC2)c(N)cc1Nc1nccc(-c2cn(C)c3ccccc23)n1.Cl	–	Non-Toxic	Active	Active	–
COc1cc(N(C)CCN(C)C)c([N+](=O)[O-])cc1Nc1nccc(-c2cn(C)c3ccccc23)n1	–	–	Active	Active	viability at 10 µM [7]: < 70%
COc1cc(N2CCOCC2)c(N)cc1Nc1nccc(-c2cn(C)c3ccccc23)n1.Cl	–	Non-Toxic	Active	Active	–
CCCCN(CCCC)c1cc(OC)c(Nc2nccc(-c3cn(C)c4ccccc34)n2)cc1N.Cl	–	Non-Toxic	Active	Active	–
COc1cc(N(C)CCN(C)C)c(N)cc1Nc1nccc(-c2cn(C)c3ccccc23)n1.Cl	72	Non-Toxic	–	–	Activity [8]: Active; Activity [9]: Active; inhibition [10]: Active; Activity [11]: Active; Activity [12]: Active; Activity [13]: Active; inhibition [3]: Active; Activity [14]: Active; Activity [15]: Active; Activity [16]: Active; inhibition at 5 µM [4]: 62%; inhibition [17]: Active; Activity [18]: Active; Activity [19]: Active
O=C(Nc1cncnc1Oc1cccc(C(F)(F)F)c1)c1ccc(F)cc1	–	–	–	–	IC50 [20]: 20.8 µM; IC50 [21]: 2.98 µM

From ChEMBL document CHEMBL4842366, “Design, synthesis and structure-activity relationship studies of 4-indole-2-arylaminopyrimidine derivatives as anti-inflammatory agents for acute lung injury” (Eur J Med Chem, 2021)
